Measurements: the EternaBench riboswitch data

System: MS2 coat protein
Test: apparent Kd, MS2 coat protein; higher = weaker binding; RNA-MaP array; FMN 200 µM where present
In short: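 Green signal was scaled to red-channel RNA signal and control-cluster median Fmax, and the apparent Kd was taken as the median of filtered per-cluster binding-curve fits. The binding series used SNAP-549-labelled MS2 coat protein from 0.7 or 1.5 nM, doubling to 3 µM, on designs transcribed by stalled E. coli RNA polymerase on Illumina sequencing-chip clusters. Each series ran without and then with constant ligand in 100 mM Tris-HCl pH 7.5, 80 mM KCl, 4 mM MgCl2, BSA, DTT, yeast tRNA and Tween-20.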

[1] = designed as: ON switch for flavin mononucleotide, no ligand
[2] = ligand present: flavin mononucleotide, designed as: ON switch for flavin mononucleotide
[3] = designed as: OFF switch for flavin mononucleotide, no ligand
[4] = ligand present: flavin mononucleotide, designed as: OFF switch for flavin mononucleotide

UCGCCAGGUACAGGAUAUGUGGAUCAGUCAAGUAACUUGCUGAACAUGAGGAUCACCCAUGUAUCACAGAAGGGUGCCUCAAAA
apparent Kd [1]: 199 nM | apparent Kd [2]: 10.8 nM

GUUUAGUGAGGAUAUGUGGCUUCGAUCGUGCGAGGGCGGCUACAGAAGGCACAUGAGGAUCACCCAUGUUCCUC
apparent Kd [3]: 155 nM | apparent Kd [4]: 428 nM

AGAUAACACCAGAAGGACAUGAGGAUCACCCAUGUAGGAUAUGGGCAUCACUCGAGAAAGAAAAGACCAUAUGGACACAUGGUC
apparent Kd [1]: 160 nM | apparent Kd [2]: 13.2 nM

GGGCAAUUAGGAUAUACAUGAGGAUCACCCAUGUGGAAGCCCGGACAGGUAAUCCACUGUAGAAGGGAUUGCCA
apparent Kd [3]: 12 nM | apparent Kd [4]: 13.3 nM

AAAAGAUGAGGAUAUAUAUGGAAUCCAAGGCAUGUGCUCUCACAUGAGGAUCACCCAUGUAGAAGGCAUCUGCC
apparent Kd [3]: 10.1 nM | apparent Kd [4]: 13 nM

CUGAGCUGAGGAUAUACAUGAGGAUCACCCAUGUGUUGGAGCUUGCGUACAGGCAGAUGUAGAAGGCAGUUCGG
apparent Kd [3]: 23.6 nM | apparent Kd [4]: 88.2 nM

ACGUUUAAUACAGGAUAUGUUCUUAUACUAUACAUUGCUUAUUACUUAAUUACAGAAGGGUAUAACAUGAGGAUCACCCAUGUA
apparent Kd [1]: 108 nM | apparent Kd [2]: 63.2 nM

CGAUGGCAUGUAGGAUAUCGAGCUCAAAGAGCUCGAGAAGGACAUGAGGAUCACCCAUGUGCUCACAGACAGUGAGCGCUAUCG
apparent Kd [3]: 31.2 nM | apparent Kd [4]: 156 nM

UAUAUAUAGUAAGGAUAUGUAUAUAUUUGAUAAACAGAAGGUACUGACAUGAGGAUCACCCAUGUUUUAGUGUGGGCAUGUAGA
apparent Kd [3]: 62.8 nM | apparent Kd [4]: 78.6 nM

UAUAUGUCAGGAUAUCGAUUGGUACGGAAUUCGGUACUGGUUGAGAAGGGACAUGAGGAUCACCCAUGUUUUUC
apparent Kd [3]: 38.5 nM | apparent Kd [4]: 228 nM

AUCAGCUCGUCAGGAUAUACGUCACUGCGUCAGCAGUGUGGUAUGAUCACAUGAGGAUCACCCAUGUAGAAGGGACGAGCUGAU
apparent Kd [3]: 8.62 nM | apparent Kd [4]: 132 nM

AACCUAUUACAGAAGGCCAGCUACAUGAGGAUCACCCAUGUCGAGUCAUGGAGGAUAUGUAGUAAUUUGCACGCGGACGAGUAC
apparent Kd [1]: 52.6 nM | apparent Kd [2]: 5.82 nM

UGUGGGAGUCAGAAGGAGUAUUCUACAUGAGGAUCACCCAUGUCUGGUACUAGGAUAUGGGUCUGGACGGACUAAGGUCCCGUA
apparent Kd [1]: 753 nM | apparent Kd [2]: 196 nM

AGCGAGAUAGGCAAGGAUAUGCUGGGUUUCACAUGAGGAUCACCCAUGUCAUAGGUAAUGUCCGAGCAGAAGGUGCAUUCUCUUU
apparent Kd [1]: 171 nM | apparent Kd [2]: 21.7 nM

UGUUACUAGUAAGGAUAUACUAGCGAUAAGCUAGUAGAAGGUACAGUCUUUUGUAUAACAUGUUUACAUGAGGAUCACCCAUGU
apparent Kd [1]: 10.6 nM | apparent Kd [2]: 8.02 nM

AUACAUGAGGAUCACCCAUGUAAUUAAUUAACUAGUAAGAUCUAGGAUAUCAGCUCGAAUAGAGCUGAGAAGGAGAUCACAUGU
apparent Kd [1]: 34 nM | apparent Kd [2]: 15.4 nM

CCUCGACAUGAGGAUCACCCAUGUCAGGAUAUUGUGUUUCGGGUUUUUUACCUUUAGGCAAGAAGGGAUGUGUG
apparent Kd [3]: 15.8 nM | apparent Kd [4]: 22.4 nM

CGCACUUAGCGAGGAUAUGUUAAACAUGAGGAUCACCCAUGUGAUUUAGUAUCAAUAUUAGUGAAACAGAAGGCGCUUAGUGCG
apparent Kd [3]: 14 nM | apparent Kd [4]: 13.2 nM

CGAUAGGACAGAGGAUAUACACAUGAGGAUCACCCAUGUGAUUUCAGCGCGAAAGCGCCAAACAUGUAGAAGGCUGUCCUAUCG
apparent Kd [3]: 25.9 nM | apparent Kd [4]: 10.6 nM

GUGCUCGUGUAAGGAUAUGCAGCCGUUUCGGCUGCAGAAGGUACUAUAAUACAUGAGGAUCACCCAUGUCUCUAUUGUUUGGUG
apparent Kd [1]: 120 nM | apparent Kd [2]: 153 nM
